Source: PubChem BioAssay (Broad Institute)
Compounds with a hit are over-represented: about 0.92% of the library has one in this group of screens.
FN deposition inh: fibronectin deposition inhibition; inhibition, % at 12.6 µM; 0.086% of 350,000 active; AH1F fibroblasts, Alexa488-fibronectin deposition fluorescence, overnight; AID 743247;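 active = mean inhibition across replicates of 30% or more, regardless of how many single replicates reach that level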
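Assay system: AH1F fibroblasts / Quantity: 10000 cells per well / Medium: DMEM plus 2% serum, read in PBS / Reagent: labelled fibronectin 24 nM / Dosing: single dose, pinned / Times: 1 h cell attachment, overnight exposure to compound and label / Signal: fluorescence, ex 485 nm, em 525 nm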
RAD54 inh: blocks human RAD54 Holliday junction branch migration; 0.14% of 360,000 active; Q92698; inhibition, % at 10.4 µM; AID 602329; FAM/BHQ fluorescence;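 active = mean normalized replicate activity at least 40 and at least half of replicates scoring 40 or more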;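 also: inhibitors cause a drop in the FAM fluorescence signal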
RAD52 inh: RAD52 (human) annealing inhibition; P43351; recombinant RAD52 DNA annealing, FRET fluorescence; inhibition, % at 18.7 µM; 0.46% of 360,000 active; AID 651710;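 active = every replicate showing at least 50% inhibition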
Target sequence (P43351 whole entry, looked up): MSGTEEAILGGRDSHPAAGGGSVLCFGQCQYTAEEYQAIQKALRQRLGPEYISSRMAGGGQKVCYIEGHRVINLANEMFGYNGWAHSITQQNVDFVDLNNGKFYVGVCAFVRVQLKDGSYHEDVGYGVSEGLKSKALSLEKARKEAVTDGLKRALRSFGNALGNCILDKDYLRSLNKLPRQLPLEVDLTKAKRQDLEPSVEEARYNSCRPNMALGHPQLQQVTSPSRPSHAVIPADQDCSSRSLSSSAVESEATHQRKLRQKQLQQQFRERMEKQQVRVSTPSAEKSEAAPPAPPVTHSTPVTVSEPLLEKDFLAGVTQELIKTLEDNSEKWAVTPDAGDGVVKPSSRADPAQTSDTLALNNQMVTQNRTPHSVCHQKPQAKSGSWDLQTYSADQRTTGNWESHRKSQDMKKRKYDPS
MLL AF4-AF9 inh: blocks AF4 peptide binding to human AF9. P42568. AlphaScreen, biotin-AF4 peptide binding to FLAG-AF9. inhibition, % at 10 µM. 0.47% of 350,000 active;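 active = every replicate reaching a set inhibition limit, whatever the replicate mean, cut at about 25% in these data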
Glyco luc inh: N-linked glycosylation inhibition | 0.23% of 360,000 active | reporter increase, % at 12.5 µM | D54 ERlucT glycosylation luciferase reporter, 24 h; percent of 100 nM tunicamycin response;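 active = mean luciferase reporter signal, scaled so untreated is 0 and the glycosylation-blocking control 100, at or above a set limit in every replicate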;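 also: luciferase carries N-glycosylation sites so blocking glycosylation raises the light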
A number is an active result; – = inactive; · = no result given; ! = a repeat was not active.

SMILES	FN deposition inh	RAD54 inh	RAD52 inh	MLL AF4-AF9 inh	Glyco luc inh
Cc1ccc(S(=O)(=O)N/N=C/c2cc(Br)ccc2O)cc1	–	–	–	30	–
CCOc1ccc(OCC(O)CNC2CCN(Cc3ccccc3)CC2)cc1 (centres undefined)	·	–	·	·	–
CCCNC(=O)N[C@@H]1CC[C@H](CC(=O)NC2CCC2)O[C@@H]1CO	–	–	–	–	·
COCC(=O)N1CC2(CN(Cc3ccccc3Cl)C2)c2c([nH]c3cc(OC)ccc23)[C@@H]1CO	·	·	·	–	·
CO[C@@H]1CN(C)C(=O)c2ccc(NC(=O)Nc3cccc(Cl)c3)cc2OC[C@H](C)NC[C@@H]1C	–	–	–	–	·
C[C@H](CO)N1C[C@H](C)[C@H](CN(C)CC2CC2)Oc2cc(/C=C/c3ccccc3)ccc2S1(=O)=O	–	–	–	26	·
NC(=O)c1ccc(Nc2ccc([N+](=O)[O-])cc2[N+](=O)[O-])cc1	–	·	–	–	–
COc1ccc2c3c([nH]c2c1)[C@H](CO)N(Cc1ccccc1)CC31CCN(CC2CC2)CC1	·	·	–	26.1	·
CO[C@H]1CN(C)C(=O)c2cc(NS(C)(=O)=O)ccc2OC[C@H](C)N(Cc2ccccc2)C[C@@H]1C	–	–	–	–	·
CCOCCCNC(=O)c1cc2c(=O)n(CC)c3ccccc3c2s1	–	–	–	–	41
c1cc(-c2ccc(C3[C@H]4CNC[C@@H]3N4CC3CCCCC3)cc2)ccn1 (some centres undefined)	–	·	–	29	·
COc1cc(/C=N/N2CCN(c3ccccc3)CC2)cc(OC)c1OC(C)=O	–	–	–	26	–
COC(=O)c1ccc(/C=C/C(=O)c2ccc(OC)c(OC)c2)cc1	·	–	·	·	62
Cc1cccc(Nc2nc(-c3ccc(F)c(C)c3)cs2)n1	–	–	–	–	–
Cn1c(=O)[nH]c(=O)c2c1nc(N1CCN(Cc3ccccc3)CC1)n2CCCc1ccccc1	·	–	–	·	37
C[C@H]1CCCCO[C@@H](CN(C)C(=O)CCCN(C)C)[C@@H](C)CN([C@@H](C)CO)C(=O)c2cc(NC(=O)Nc3ccc(F)cc3)ccc2O1	·	–	52	–	·
COCCCNC(=O)c1cc2c(-c3ccc(Cl)cc3)nn(C)c2s1	–	–	–	–	–
O=S(=O)(c1ccc(F)cc1)N1CCCCN2[C@H](C1)[C@H](c1ccc(C#CC3CCCC3)cc1)[C@@H]2CO	·	–	–	–	·
CC(C)Sc1ccccc1C(=O)Nc1ccc2c(c1)n(C)c(=O)n2C	–	–	–	–	34.5
O=S(=O)(c1ccccc1F)N1CC[C@H]2[C@H](CO)Nc3ccc(-c4cccc(F)c4)cc3[C@H]21	34	–	–	–	·
Cc1ccc(C)c(N(C(=O)c2csnn2)C(C(=O)NC2CCCCC2)c2ccccn2)c1 (centres undefined)	–	–	–	37	–
C[C@@H]1CN([C@@H](C)CO)C(=O)c2cc(NC(=O)c3ccncc3)ccc2O[C@@H]1CN(C)S(=O)(=O)c1ccc(F)cc1	–	–	–	–	·
CO[C@@H]1CN(C)C(=O)c2cc(NC(=O)c3ccc(Oc4ccccc4)cc3)ccc2OC[C@H](C)NC[C@@H]1C	–	–	–	–	·
COc1ccc2c3c([nH]c2c1)[C@H](CO)N(C(=O)Nc1cccc(F)c1)CC31CCN(CC2CC2)CC1	·	·	–	–	·
C[C@@H]1CN([C@@H](C)CO)C(=O)Cc2cc(NC(=O)CCCN(C)C)ccc2O[C@H]1CN(C)Cc1ccc(-c2ccccc2)cc1	–	·	77!	–	·
SMILES	FN deposition inh	RAD54 inh	RAD52 inh	MLL AF4-AF9 inh	Glyco luc inh
COc1ccc(O)c(/C=N/NS(=O)(=O)c2ccc(C)cc2)c1	–	–	–	–	–
Cc1cc2ccccn2c1C(=O)c1cc([N+](=O)[O-])cc([N+](=O)[O-])c1	–	·	–	33	–
C[C@H]1CN([C@@H](C)CO)C(=O)c2cc(NS(=O)(=O)c3cccs3)ccc2O[C@H]1CN(C)C(=O)NC1CCCCC1	–	–	–	–	·
CCn1c(SCC(=O)Nc2ccc(C(C)=O)cc2)nc2c([nH]c3ccccc32)c1=O	–	–	–	–	92
COc1ccc(-c2nc(N3CCN(C)CC3)sc2-c2ccc(OC)cc2)cc1	–	–	–	34	–
COc1ccc(C[C@@H]2CCn3cc(nn3)COC[C@@H](CC(C)C)NC2=O)cc1	–	·	–	–	·
C=CC(=O)N1C/C(=C/c2ccc(Cl)cc2)C(=O)/C(=C\c2ccc(Cl)cc2)C1	–	·	–	–	–
COc1ccc2c3c([nH]c2c1)[C@H](CO)N(C(=O)CN(C)C)CC31CCN(Cc2ccccc2Cl)CC1	·	·	–	28	·
C[C@@H]1CCCCO[C@@H](CN(C)S(=O)(=O)c2cn(C)cn2)[C@H](C)CN([C@H](C)CO)C(=O)c2cc(NS(=O)(=O)c3ccc(F)cc3)ccc2O1	–	–	–	–	·
Cc1noc(C)c1NC(=O)N(C)C[C@@H]1Oc2cc(C#CCC(C)C)ccc2S(=O)(=O)N([C@@H](C)CO)C[C@@H]1C	·	–	–	28	·
O=C(C[C@H]1C[C@H]2c3cc(NC(=O)Nc4ccc(C(F)(F)F)cc4)ccc3O[C@H]2[C@H](CO)O1)NCc1cccnc1	·	–	–	–	·
C[C@@H]1CCCCO[C@@H](CN(C)CC2CCCCC2)[C@H](C)CN([C@H](C)CO)C(=O)c2cc(NC(=O)c3ccccc3)ccc2O1	–	–	–	27	·
C[C@@H]1CN([C@@H](C)CO)C(=O)Cc2cc(NC(=O)Nc3ccc4c(c3)OCO4)ccc2O[C@H]1CN(C)C(=O)Nc1ccc2c(c1)OCO2	·	·	–	–	·
Clc1ccc(Nc2ccc(Cl)nn2)cc1	–	–	–	–	–
Cc1cccc(C=NNc2cc(C)c3cccc(C)c3n2)n1	·	·	–	25	·
CC(C)Nc1ccc(C(CC(N)=O)NC(=O)c2ccc(Br)cc2)cc1[N+](=O)[O-] (centres undefined)	–	–	–	–	49
COc1cc(N=Nc2ccc3ccccc3c2)ccc1O	–	–	–	29	–
OC[C@H]1[C@H](c2ccc(C#Cc3ccccc3F)cc2)[C@H]2CN(CC3CCOCC3)CCCCN21	–	–	–	–	·
C[C@@H]1CN([C@@H](C)CO)C(=O)c2cccc(NC(=O)Nc3ccc(C(F)(F)F)cc3)c2O[C@@H]1CN(C)C(=O)Nc1cccc2ccccc12	36	–	–	–	·
C[C@H](CO)N1C[C@H](C)[C@H](CN(C)CC2CCCCC2)Oc2ccc(NC(=O)Nc3cccc4ccccc34)cc2C1=O	·	–	–	–	·
COc1ccc2c(c1)OC[C@H]1[C@H]2N2C(=O)c3cc(Br)ccc3NC(=O)[C@@]2(C)[C@H]1c1ccccc1	·	–	·	·	36
O=S(=O)(c1ccccc1)N1CCCCN2[C@H](C1)[C@H](c1ccc(-c3ccccc3F)cc1)[C@@H]2CO	·	–	–	–	·
COC(=O)c1sccc1NC(=O)C1CC(C)=C(C)CC1C(=O)O (centres undefined)	–	·	–	30	–
